Experimental data: ChEMBL document CHEMBL1144889 (J Med Chem, 2003)

Experiments:
[1] = Binding affinity towards estradiol receptor (Estrogen receptor); design: species or system Homo sapiens
Summary of the method: (§1)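 Competition radioligand binding; tracers [3H]aldosterone (MR) and [3H]estradiol (ER). Bound ligand collected on hydroxyapatite, washed with ice-cold buffer, counted by scintillation. IC50 obtained from Hill analysis of binding curves, Ki from Cheng-Prusoff. Mean of two experiments in triplicate, single triplicate run, or ≥3 experiments in triplicate.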

[2] = Binding affinity towards aldosterone receptor (Mineralocorticoid receptor); design: species or system Homo sapiens; summary of the method: as §1
[3] = molecular target: T1, Glucocorticoid receptor (Homo sapiens, UniProt P04150); assay: Transcriptional repression in HepG2 cells expressing human glucocorticoid receptor; assay type: functional, cell-based
T1 sequence (P04150 whole entry): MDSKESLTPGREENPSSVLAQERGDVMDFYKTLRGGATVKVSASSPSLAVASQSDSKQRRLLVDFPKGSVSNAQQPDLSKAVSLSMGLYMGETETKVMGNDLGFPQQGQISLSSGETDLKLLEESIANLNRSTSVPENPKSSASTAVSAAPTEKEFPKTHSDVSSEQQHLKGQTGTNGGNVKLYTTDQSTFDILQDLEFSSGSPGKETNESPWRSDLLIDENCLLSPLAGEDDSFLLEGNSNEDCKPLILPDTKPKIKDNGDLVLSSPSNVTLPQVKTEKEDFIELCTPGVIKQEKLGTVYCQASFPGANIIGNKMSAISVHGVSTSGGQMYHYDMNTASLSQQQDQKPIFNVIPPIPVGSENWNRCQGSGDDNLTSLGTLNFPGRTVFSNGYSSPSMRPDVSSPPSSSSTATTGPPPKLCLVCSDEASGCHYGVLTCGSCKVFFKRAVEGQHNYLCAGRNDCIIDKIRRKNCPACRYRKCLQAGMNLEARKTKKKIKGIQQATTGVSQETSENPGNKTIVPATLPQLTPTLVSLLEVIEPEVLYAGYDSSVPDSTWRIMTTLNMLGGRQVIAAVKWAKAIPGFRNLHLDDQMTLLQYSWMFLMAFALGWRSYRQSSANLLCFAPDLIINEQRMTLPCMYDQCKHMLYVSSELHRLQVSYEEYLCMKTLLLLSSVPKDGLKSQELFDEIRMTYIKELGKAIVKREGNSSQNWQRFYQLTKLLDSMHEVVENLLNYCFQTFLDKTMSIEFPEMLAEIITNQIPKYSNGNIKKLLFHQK

[4] = molecular target: T2, Glucocorticoid receptor (Homo sapiens) (UniProt P04150); assay: Transcriptional activation in CV-1 cells expressing human glucocorticoid receptor compared to Dexamethasone; assay type: functional, cell-based
T2 sequence (whole entry): T1 sequence (P04150 whole entry)
Summary of the method: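 GRE activation co-transfection in CV-1 cells: hGR receptor plasmid plus a luciferase reporter driven by part of the MMTV promoter (four GRE sites, no known AP-1 or NFκB affinity). Full seven-point, half-log concentration-response curves run in triplicate. EC50 is the concentration at half-maximal response; efficacy is given as % of the dexamethasone maximal response.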

[5] = molecular target: T1, Glucocorticoid receptor; assay: Transcriptional activation in CV-1 cells expressing human glucocorticoid receptor; assay type: functional, cell-based
Summary of the method: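 Cotransfection of an hGR receptor plasmid with a luciferase reporter driven by the MMTV promoter (four GREs) in CV-1 cells. Seven-point half-log concentration-response curves. EC50 taken as half-maximal response. Efficacy expressed as % of the dexamethasone maximum. Mean of two experiments in triplicate, single triplicate run, or ≥3 experiments in triplicate.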

[6] = molecular target: T3, Androgen receptor (Homo sapiens, UniProt P10275); assay: Binding affinity towards testosterone receptor
T3 sequence (P10275 whole entry): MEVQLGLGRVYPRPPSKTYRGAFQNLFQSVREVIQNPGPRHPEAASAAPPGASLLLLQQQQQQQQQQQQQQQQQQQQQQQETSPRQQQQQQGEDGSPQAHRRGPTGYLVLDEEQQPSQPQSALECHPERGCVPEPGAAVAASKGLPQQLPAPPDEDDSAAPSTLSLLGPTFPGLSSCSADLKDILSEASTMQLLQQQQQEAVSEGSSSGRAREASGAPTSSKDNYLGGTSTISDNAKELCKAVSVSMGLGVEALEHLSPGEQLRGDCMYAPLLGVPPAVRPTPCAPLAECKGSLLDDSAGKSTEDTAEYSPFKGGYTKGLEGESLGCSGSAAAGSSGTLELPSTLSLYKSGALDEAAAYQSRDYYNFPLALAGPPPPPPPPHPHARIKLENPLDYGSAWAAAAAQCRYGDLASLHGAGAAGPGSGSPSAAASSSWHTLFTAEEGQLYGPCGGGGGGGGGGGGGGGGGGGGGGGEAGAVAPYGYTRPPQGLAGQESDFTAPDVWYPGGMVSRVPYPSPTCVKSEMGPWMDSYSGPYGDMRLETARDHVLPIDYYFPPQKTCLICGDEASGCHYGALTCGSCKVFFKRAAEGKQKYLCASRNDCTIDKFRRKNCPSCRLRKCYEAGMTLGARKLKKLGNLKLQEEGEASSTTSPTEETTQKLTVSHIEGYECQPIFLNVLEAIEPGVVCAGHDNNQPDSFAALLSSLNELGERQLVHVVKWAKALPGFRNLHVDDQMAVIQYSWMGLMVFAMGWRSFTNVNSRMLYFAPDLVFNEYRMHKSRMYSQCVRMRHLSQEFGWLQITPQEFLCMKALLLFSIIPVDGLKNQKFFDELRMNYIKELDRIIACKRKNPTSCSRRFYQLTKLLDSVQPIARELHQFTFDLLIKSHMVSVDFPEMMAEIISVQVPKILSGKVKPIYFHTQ

[7] = molecular target: T1, Glucocorticoid receptor; assay: Binding affinity towards human glucocorticoid receptor (GR) was determined using [3H]dexamethasone as radioligand in […] cells; assay type: cell-based
[8] = molecular target: T4, Progesterone receptor (Homo sapiens, UniProt P06401); assay: Displacement of [3H]progesterone from human Progesterone receptor A
T4 sequence (P06401 whole entry): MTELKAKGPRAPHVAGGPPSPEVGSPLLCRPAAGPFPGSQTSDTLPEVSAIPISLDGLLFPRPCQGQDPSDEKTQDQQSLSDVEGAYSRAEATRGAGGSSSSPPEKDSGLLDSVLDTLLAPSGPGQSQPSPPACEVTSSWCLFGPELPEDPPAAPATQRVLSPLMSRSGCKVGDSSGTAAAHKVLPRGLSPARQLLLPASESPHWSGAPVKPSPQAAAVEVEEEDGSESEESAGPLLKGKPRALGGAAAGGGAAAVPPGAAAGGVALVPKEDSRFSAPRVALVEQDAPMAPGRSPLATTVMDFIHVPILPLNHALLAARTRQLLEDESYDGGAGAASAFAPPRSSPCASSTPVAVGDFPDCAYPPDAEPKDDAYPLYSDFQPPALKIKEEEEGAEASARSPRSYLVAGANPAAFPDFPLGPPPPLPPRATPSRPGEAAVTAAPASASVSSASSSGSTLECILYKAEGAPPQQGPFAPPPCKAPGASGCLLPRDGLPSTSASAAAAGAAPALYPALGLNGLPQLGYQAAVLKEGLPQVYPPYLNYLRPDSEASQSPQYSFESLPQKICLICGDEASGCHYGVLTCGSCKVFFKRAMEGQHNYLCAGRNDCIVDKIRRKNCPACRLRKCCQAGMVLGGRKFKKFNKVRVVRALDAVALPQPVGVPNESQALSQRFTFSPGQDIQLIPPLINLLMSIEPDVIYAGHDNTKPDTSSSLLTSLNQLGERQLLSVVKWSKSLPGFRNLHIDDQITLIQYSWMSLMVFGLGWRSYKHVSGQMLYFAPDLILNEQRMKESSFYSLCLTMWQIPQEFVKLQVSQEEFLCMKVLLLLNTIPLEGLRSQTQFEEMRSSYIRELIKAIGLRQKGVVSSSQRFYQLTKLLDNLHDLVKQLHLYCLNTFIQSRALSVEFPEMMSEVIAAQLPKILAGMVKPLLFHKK

[9] = tested on: Rattus norvegicus; assay: Reduction in carrageenan induced paw edema in rat after oral dose; assay type: functional
Summary of the method: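 Sprague-Dawley rats dosed orally, then given carrageenan into the hind paw. Edema read at 3 h as the increase in paw volume. ED50 dose calculated from dose-dependent inhibition of edema.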

SMILES | Ki [1] [nM] | Ki [2] [nM] | EC50 [3] [nM] | Efficacy [4] [%] | EC50 [5] [nM] | Ki [6] [nM] | Ki [7] [nM] | Ki [8] [nM] | ED50 [9] [mg/kg]
C[C@]12C=CC(=O)C=C1CCC1[C@@H]2[C@@H](O)C[C@@]2(C)[C@H]1CC[C@]2(O)C(=O)CO (single isomer, unassigned) [PREDNISOLONE] | > 1000 | 37 |  |  |  |  |  |  | 
C=CCC1Oc2cccc(Cl)c2-c2ccc3c(c21)C(C)=CC(C)(C)N3 (stereo unspecified) |  |  | 45 |  |  |  |  |  | 
C=CCC1Oc2cccc(SC)c2-c2ccc3c(c21)C(C)=CC(C)(C)N3 (stereo unspecified) | > 1000 | 93.8 | 18 | 60 | 123 | 2460 |  |  | 
C=CCC1Oc2ccc(CO)c(OC)c2-c2ccc3c(c21)C(C)=CC(C)(C)N3 (stereo unspecified) |  |  | 53 |  |  |  | 6.6 | 100 | 
C=CCC1Oc2cccc(C=C)c2-c2ccc3c(c21)C(C)=CC(C)(C)N3 (stereo unspecified) | > 1000 | 57 | 12 | 50 | 17 | 239 | 4.4 | 435 | 
C=CCC1Oc2ccc(O)c(OC)c2-c2ccc3c(c21)C(C)=CC(C)(C)N3 (stereo unspecified) |  |  | 14 |  |  |  |  | 150 | 16
C=CCC1Oc2ccc(Cl)c(OC)c2-c2ccc3c(c21)C(C)=CC(C)(C)N3 (stereo unspecified) |  |  | 94 |  |  |  | 5.42 | 29 | 
C#CCOc1ccc2c(c1OC)-c1ccc3c(c1C(CC=C)O2)C(C)=CC(C)(C)N3 (stereo unspecified) |  |  | 160 |  |  |  |  |  | 
C=CCC1Oc2cccc(NC)c2-c2ccc3c(c21)C(C)=CC(C)(C)N3 (stereo unspecified) | > 1000 | 251 | 19 | 60 | 32 | 2590 | 7 | 2920 | 
C=CCC1Oc2ccc(C(=O)OC)c(OC)c2-c2ccc3c(c21)C(C)=CC(C)(C)N3 (stereo unspecified) |  |  | 100 |  |  |  |  |  | 
C=CCC1Oc2c(Br)ccc(OC)c2-c2ccc3c(c21)C(C)=CC(C)(C)N3 (stereo unspecified) |  |  | 59 |  |  |  |  | > 5000 | 
C#CCOc1cccc2c1-c1ccc3c(c1C(CC=C)O2)C(C)=CC(C)(C)N3 (stereo unspecified) |  |  | 270 | 9 | > 300 |  | 4.2 |  | 
C=CCOc1ccc2c(c1OC)-c1ccc3c(c1C(CC=C)O2)C(C)=CC(C)(C)N3 (stereo unspecified) |  |  | 140 |  |  |  |  |  | 
C=CCC1Oc2ccc(OCC#N)c(OC)c2-c2ccc3c(c21)C(C)=CC(C)(C)N3 (stereo unspecified) |  |  | 130 |  |  |  | 51 | 3080 | 
C=CCC1Oc2cccc(OC)c2-c2ccc3c(c21)C(C)=CC(C)(C)N3 (stereo unspecified) [AL-43] | > 1000 | 46 |  | 68 |  | 1230 |  |  | 15
C=CCC1Oc2cccc(C#N)c2-c2ccc3c(c21)C(C)=CC(C)(C)N3 (stereo unspecified) | > 1000 | > 5000 | 60 | 87 | 195 | > 5000 |  |  | 
C#Cc1cccc2c1-c1ccc3c(c1C(CC=C)O2)C(C)=CC(C)(C)N3 (stereo unspecified) | > 1000 | 350 | 59 | 92 | 130 | 650 | 6.9 | 2400 | 
C=CCC1Oc2c(Br)cc(O)c(Cl)c2-c2ccc3c(c21)C(C)=CC(C)(C)N3 (stereo unspecified) |  |  |  |  |  |  |  | 22 | 
C=CCC1Oc2c(C=C)ccc(OC)c2-c2ccc3c(c21)C(C)=CC(C)(C)N3 (stereo unspecified) |  |  | 156 |  |  |  | 34 | 450 | 
C=CCC1Oc2c(C)ccc(OC)c2-c2ccc3c(c21)C(C)=CC(C)(C)N3 (stereo unspecified) |  |  | 81 |  |  |  |  | > 5000 | 
C=CCC1Oc2ccc(OC)c(OC)c2-c2ccc3c(c21)C(C)=CC(C)(C)N3 (stereo unspecified) |  |  | 120 |  |  |  |  |  | 
C=CCC1Oc2cccc(OC(F)F)c2-c2ccc3c(c21)C(C)=CC(C)(C)N3 (stereo unspecified) | > 1000 | 35.8 | 18 | 70 | 35 | 96.3 | 2.2 | 349 | 21
C=CCC1Oc2ccc(Br)c(OC)c2-c2ccc3c(c21)C(C)=CC(C)(C)N3 (stereo unspecified) |  |  | 82 |  |  |  |  | 34 | 
C=CCC1Oc2cccc(CO)c2-c2ccc3c(c21)C(C)=CC(C)(C)N3 (stereo unspecified) | > 1000 | 292 | 19 | 69 | 61 | 1320 | 2.3 |  | 
C=CCC1Oc2ccccc2-c2ccc3c(c21)C(C)=CC(C)(C)N3 (stereo unspecified) | > 1000 | > 5000 | 350 | 2 | > 300 | > 5000 | 33.8 |  | 
C=CCC1Oc2ccc(O)c(Cl)c2-c2ccc3c(c21)C(C)=CC(C)(C)N3 (stereo unspecified) |  |  | 5 |  |  |  |  |  | 15
C=CCC1Oc2cccc(O)c2-c2ccc3c(c21)C(C)=CC(C)(C)N3 (stereo unspecified) | > 1000 | 1370 | 250 | 29 | 550 | 2060 | 27.6 |  | 
